Drawing on ChEMBL document CHEMBL1154274, “Oligomeric formylpeptide activity on human neutrophils” (2009), this text covers Ratio, Activity and Efficacy for four molecules.

Active and inactive are the calls of the source. No cut-off for these calls is given here.

For one assay, the system named is Neutrophil. Kind of assay: Ratio of compound to fMLP-OMe potency for induction of chemotactic activity in human neutrophils. Type of assay: functional.
Assay [1] can be described thus: Activation of cellular function of human neutrophils assessed as chemotactic index at 0.000001 to 10 uM. Type of assay: functional, cell-based. The conditions noted are these: Neutrophil. In outline: (§1)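 48-well microchemotaxis chamber with peptide in the lower compartment, diluted from 10^-2 M DMSO stock into KRPG with 1 mg/mL BSA; tested 10^-12 to 10^-5 M. Filter migration was scored by the leading-front method. Chemotactic index = (migration to attractant − migration to buffer)/migration to buffer. Five experiments, duplicate.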

Assay [2] in a line: Activation of cellular function of human neutrophils assessed as chemotactic index at 0.01 uM. The class given is functional, cell-based. The conditions noted are these: Neutrophil. In outline:
as §1

Assay [3] can be described thus: Activation of cellular function of cytochalasin B-pretreated human neutrophils assessed as maximal induction of lysozyme release at 10 uM after 15 mins by microplate-based assay. Type of assay: functional, cell-based. The conditions noted are these: Neutrophil. In outline:
(§2)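 Neutrophils from heparinized peripheral blood of fasting healthy donors (dextran sedimentation, Ficoll-Paque, hypotonic NH4Cl lysis), resuspended in KRPG pH 7.4 with 1 mM MgCl2 and CaCl2. Pre-incubated with cytochalasin B for 15 min at 37 °C, then given peptide (final 10^-10 to 10^-4 M) for 15 min at 37 °C. After centrifugation, lysozyme was read by Micrococcus lysodeikticus lysis rate at 465 nm, as net % of Triton X-100 total. Five experiments, duplicate.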

A short description of assay [4]: Activation of cellular function of cytochalasin B-pretreated human neutrophils assessed as induction of superoxide anion production at 10 uM by microplate-based assay. The class given is functional, cell-based. The conditions noted are these: Neutrophil. In short, it runs like this: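 Microplate ferricytochrome c reduction, superoxide dismutase-inhibitable, in KRPG. Wells held 4 × 10^5 neutrophils and 100 nmol cytochrome c. Cells were pre-incubated with cytochalasin B for 5 min. Peptide (10^-10 to 10^-4 M) was added at zero time at 37 °C. A550 minus A468 was converted to nmol O2− using ε 18.5 mM^-1 cm^-1. Five experiments, duplicate.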

A short description of assay [5]: Activation of cellular function of human neutrophils assessed as induction of chemotactic activity at 0.01 uM. The class given is functional, cell-based. To be noted: Neutrophil. In outline:
as §1

Assay [6] can be described thus: Activation of cellular function of cytochalasin B-pretreated human neutrophils assessed as induction of lysozyme release at 1 uM after 15 mins by microplate-based assay. The class given is functional, cell-based. The conditions noted are these: Neutrophil. In short, it runs like this: as §2

Turning to `COC(=O)[C@H](CCCCN[C@@H](Cc1ccccc1)C(=O)N[C@@H](CC(C)C)C(=O)N[C@H](C=O)CCSC)NC(=O)[C@H](CCCCN[C@@H](Cc1ccccc1)C(=O)N[C@@H](CC(C)C)C(=O)N[C@H](C=O)CCSC)NC(=O)[C@H](Cc1ccccc1)NC(=O)[C@H](CC(C)C)NC(=O)[C@H](CCSC)NC=O`, the results for the Ratio (in the assay on Neutrophil; in assay [1]; in assay [2]) were 10, 0.95 and 0.9, respectively. The outcome in assay [3], in assay [4] and in assay [5] was Active. In addition, in assay [6], the Efficacy was 40%.
Take `COC(=O)C[C@H](NCCCC[C@H](NC(=O)[C@H](Cc1ccccc1)NC(=O)[C@H](CC(C)C)NC(=O)[C@H](CCSC)NC=O)C(=O)OC)C(=O)N[C@@H](Cc1ccccc1)C(=O)N[C@@H](CC(C)C)C(=O)N[C@H](C=O)CCSC`: the Ratio in the assay on Neutrophil was 10; in assay [1], 0.95; in assay [2], 0.9. In addition, the outcome in assay [3], in assay [4] and in assay [5] was Active. Besides, the Efficacy in assay [6] turned out to be 20%.
For the molecule `COC(=O)[C@H](CCCCN[C@@H](Cc1ccccc1)C(=O)N[C@@H](CC(C)C)C(=O)N[C@H](C=O)CCSC)NC(=O)[C@H](Cc1ccccc1)NC(=O)[C@H](CC(C)C)NC(=O)[C@H](CCSC)NC=O`, the Ratio with Neutrophil is on record as 10. The outcome in assay [3], in assay [4] and in assay [5] was Active. The Efficacy in assay [6] worked out at 40%.
In the case of `COC(=O)[C@H](Cc1ccccc1)NC(=O)[C@H](CC(C)C)NC(=O)[C@H](CCSC)NC=O`, the Ratio in assay [1] and in assay [2] was 1.05 throughout. Besides, in assay [6], the Efficacy is 60%.
